Experimental data from ChEMBL document CHEMBL1134766, “Synthesis of 2beta-acyl-3beta-(substituted naphthyl)-8-azabicyclo[3.2.1]octanes and their binding affinities at dopamine and serotonin transport sites” (J Med Chem, 2001).

Assays:
[1] = biological target: Sodium-dependent serotonin transporter (Rattus norvegicus, UniProt P31652); assay: Affinity for the displacement of [3H]paroxetine binding to serotonin transporter (SERT) in rat frontal cortex membranes; format: cell membranes, Membrane
In short: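 Displacement of 0.4 nM [3H]paroxetine in frontal cortex membranes (50 mg original wet weight) dissected from frozen Sprague-Dawley rat brains, using 7-10 analogue concentrations. Nonspecific binding was defined with 10 µM fluoxetine. Ki was obtained by nonlinear curve fitting and the Cheng-Prusoff equation. Values are mean ± SEM of ≥3 experiments, each in triplicate.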

[2] = biological target: Sodium-dependent dopamine transporter (Rattus norvegicus, UniProt P23977); assay: Inhibitory activity in displacing [125I]- RTI-55 binding to dopamine transporter in rat striatal membranes; format: cell membranes, Striatum, Membrane
Sequence of Sodium-dependent dopamine transporter (P23977 whole entry): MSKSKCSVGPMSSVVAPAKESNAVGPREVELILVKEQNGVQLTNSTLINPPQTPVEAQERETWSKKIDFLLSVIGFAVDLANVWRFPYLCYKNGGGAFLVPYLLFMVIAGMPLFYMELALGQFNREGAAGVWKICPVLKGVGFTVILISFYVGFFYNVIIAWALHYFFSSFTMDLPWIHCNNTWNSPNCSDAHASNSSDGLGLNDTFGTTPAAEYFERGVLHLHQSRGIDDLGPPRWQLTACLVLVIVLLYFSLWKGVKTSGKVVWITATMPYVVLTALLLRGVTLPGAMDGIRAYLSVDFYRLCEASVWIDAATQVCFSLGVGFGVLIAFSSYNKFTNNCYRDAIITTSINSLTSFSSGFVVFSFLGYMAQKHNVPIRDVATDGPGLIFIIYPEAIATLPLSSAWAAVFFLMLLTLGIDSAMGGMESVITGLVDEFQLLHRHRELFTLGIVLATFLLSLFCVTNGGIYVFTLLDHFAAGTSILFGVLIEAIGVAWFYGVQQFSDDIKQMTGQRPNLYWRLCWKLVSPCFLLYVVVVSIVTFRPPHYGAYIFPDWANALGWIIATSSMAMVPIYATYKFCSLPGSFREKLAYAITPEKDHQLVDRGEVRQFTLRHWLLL
In short: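 Nonspecific binding was defined with 1 µM WF-23. Curves were fitted by nonlinear regression, and IC50 is reported because binding at this transporter is multiphasic. Values are mean ± SEM of ≥3 experiments, each run in triplicate.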

[3] = biological target: Monoamine transporters; serotonin & dopamine (Rattus norvegicus) (UniProt P31652+P23977); assay: SERT/DAT (serotonin transporter/dopamine transporter) binding potency ratio; format: protein assay
Sequence of Monoamine transporters; serotonin & dopamine (Rattus norvegicus) (P23977 whole entry, looked up): as the sequence (P23977 whole entry) above
Sequence of Monoamine transporters; serotonin & dopamine (Rattus norvegicus) (P31652 whole entry, looked up): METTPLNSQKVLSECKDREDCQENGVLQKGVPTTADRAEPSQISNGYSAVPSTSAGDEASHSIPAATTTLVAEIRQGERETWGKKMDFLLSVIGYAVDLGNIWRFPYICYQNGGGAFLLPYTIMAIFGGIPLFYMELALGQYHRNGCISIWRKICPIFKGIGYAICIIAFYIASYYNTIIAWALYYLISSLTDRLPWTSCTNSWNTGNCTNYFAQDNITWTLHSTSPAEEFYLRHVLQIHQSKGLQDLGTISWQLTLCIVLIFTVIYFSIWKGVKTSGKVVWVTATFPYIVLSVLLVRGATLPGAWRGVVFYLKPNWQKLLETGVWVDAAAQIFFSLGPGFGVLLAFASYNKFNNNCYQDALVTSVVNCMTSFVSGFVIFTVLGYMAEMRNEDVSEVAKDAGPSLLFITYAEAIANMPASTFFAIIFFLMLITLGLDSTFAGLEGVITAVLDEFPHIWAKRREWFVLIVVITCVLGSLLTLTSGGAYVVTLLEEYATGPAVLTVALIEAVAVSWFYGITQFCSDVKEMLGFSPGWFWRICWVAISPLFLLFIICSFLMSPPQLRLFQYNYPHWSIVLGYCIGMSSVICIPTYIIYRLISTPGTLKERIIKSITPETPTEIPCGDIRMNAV

[4] = biological target: Norepinephrine transporter (Rattus norvegicus, UniProt Q9WTR4); assay: Affinity for the displacement of [3H]paroxetine binding to norepinephrine transporter (NET) in rat frontal cortex membranes; format: cell membranes, Membrane
Sequence of Norepinephrine transporter (Q9WTR4 whole entry): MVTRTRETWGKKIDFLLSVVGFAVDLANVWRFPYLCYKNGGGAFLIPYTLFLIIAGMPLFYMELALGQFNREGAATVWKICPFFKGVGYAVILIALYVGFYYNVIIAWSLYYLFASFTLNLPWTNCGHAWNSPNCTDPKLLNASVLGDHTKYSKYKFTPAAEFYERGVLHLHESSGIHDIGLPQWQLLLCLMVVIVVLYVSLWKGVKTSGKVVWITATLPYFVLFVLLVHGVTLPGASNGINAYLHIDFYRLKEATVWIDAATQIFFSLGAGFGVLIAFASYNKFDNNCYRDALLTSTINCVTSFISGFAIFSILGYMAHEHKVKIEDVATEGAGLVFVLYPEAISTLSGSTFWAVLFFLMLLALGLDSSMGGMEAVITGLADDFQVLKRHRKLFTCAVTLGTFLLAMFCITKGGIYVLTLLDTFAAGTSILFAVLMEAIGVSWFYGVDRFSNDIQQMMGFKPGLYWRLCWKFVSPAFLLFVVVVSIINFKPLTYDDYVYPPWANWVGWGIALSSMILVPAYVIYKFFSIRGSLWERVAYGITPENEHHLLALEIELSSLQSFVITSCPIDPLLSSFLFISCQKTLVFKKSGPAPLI

Sequence of Sodium-dependent serotonin transporter (P31652 whole entry): as the sequence (P31652 whole entry, looked up) above

Structure (SMILES)	Ki [1]	IC50 [2]	Potency ratio [3]	Ki [4]
CC(=O)C1C(c2cccc3ccccc23)CC2CCC1N2C (stereo in doubt; form 1) [listing 1 of 2 here]	217 nM	97 nM	–	–
CC(=O)C1C(c2cccc3ccccc23)CC2CCC1N2C (stereo in doubt; form 1) [listing 2 of 2 here]	–	–	0.45	–
CC(=O)C1C(c2cccc3ccccc23)CC2CCC1N2C (stereo in doubt; form 2) [listing 1 of 2 here]	–	–	–	165 nM
CCC(=O)C1C2CCC(CC1c1ccc3ccccc3c1)N2 (configuration not stated)	0.23 nM	0.03 nM	0.13	2.05 nM
CCC(=O)C1C(c2ccc(C)c3ccccc23)CC2CCC1N2C (configuration not stated)	8.99 nM	25.1 nM	3	163 nM
CCC(=O)C1C(c2ccc3ccccc3c2)CC2CCC1N2C (stereo in doubt) [listing 1 of 2 here]	16.4 nM	2.51 nM	–	68 nM
CCC(=O)C1C(c2ccc3ccccc3c2)CC2CCC1N2C (stereo in doubt; 8)	–	–	0.3	–
CCC(=O)C1C(c2ccc3c([N+](=O)[O-])c(OC)ccc3c2)CC2CCC1N2C (configuration not stated)	15 nM	148 nM	10	–
CCC(=O)C1C(c2ccc3cc(OC)ccc3c2)CC2CCC1N2C (configuration not stated)	2.24 nM	0.13 nM	0.05	–
CCC(=O)C1C(c2cccc3ccccc23)CC2CCC1N2C (configuration not stated)	–	–	0.3	49 nM
CCC(=O)C1C(c2ccc(C(C)C)c3ccccc23)CC2CCC1N2C (configuration not stated)	136 nM	225 nM	2	> 10000 nM
CC(=O)C1C(c2ccc3ccccc3c2)CC2CCC1N2C (configuration not stated)	–	1.27 nM	1.2	4.9 nM
CCC(=O)C1C(c2ccc3c(CC)c(OC)ccc3c2)CC2CCC1N2C (configuration not stated)	7.55 nM	30.8 nM	4.1	3360 nM
CCC(=O)C1C(c2ccc3cc(CC)ccc3c2)CC2CCC1N2C (configuration not stated)	0.38 nM	0.15 nM	0.4	27.7 nM
CCC(=O)C1C(c2ccc3cc(I)ccc3c2)CC2CCC1N2C (configuration not stated)	0.37 nM	0.35 nM	1	–
CCC(=O)C1C(c2ccc3c(C(C)=O)c(OC)ccc3c2)CC2CCC1N2C (configuration not stated)	15.8 nM	12.6 nM	0.8	498 nM
C=C(C)c1c(OC)ccc2cc(C3CC4CCC(C3C(=O)CC)N4C)ccc12 (configuration not stated)	88 nM	45 nM	0.5	2330 nM
CCC(=O)C1C(c2ccc(C)cc2)CC2CCC1N2C (configuration not stated)	–	–	0.06	65 nM
CCC(=O)C1C(c2ccc3cc(C(C)C)ccc3c2)CC2CCC1N2C (configuration not stated)	1.97 nM	0.39 nM	0.2	–
CCC(=O)C1C(c2ccc3ccccc3c2)CC2CCC1N2C (stereo in doubt) [listing 2 of 2 here]	–	–	0.15	–
CC(=O)C1C(c2cccc3ccccc23)CC2CCC1N2C (stereo in doubt; form 2) [listing 2 of 2 here]	–	–	0.4	–
CCC(=O)C1C(c2ccc(CC)c3ccccc23)CC2CCC1N2C (configuration not stated)	175 nM	75.1 nM	0.7	4770 nM
CC(C)C(=O)C1C(c2ccc3ccccc3c2)CC2CCC1N2C (configuration not stated)	2.08 nM	0.25 nM	0.12	37.6 nM
CCC(=O)C1C(c2ccc3c(I)c(OC)ccc3c2)CC2CCC1N2C (configuration not stated)	2.27 nM	1.31 nM	0.6	781 nM
CCC(=O)C1C(c2ccc3ccc(I)cc3c2)CC2CCC1N2C (configuration not stated)	0.47 nM	0.45 nM	0.5	–
